Measurements from paper PMC2787711 (Biochimica et biophysica acta, 2009).
Entries after “also recorded” stand apart in the source; their conditions may differ.

What was measured:
[1] = target: center N of the yeast cytochrome bc1 complex (Saccharomyces cerevisiae, UniProt P00163+P08067); assay: Pre-steady-state reduction of cytochrome b through center N; type: biochemical; conditions: 2 µM NQ1, 3 µM stigmatellin, oxidized bc1 complex
How it was run: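 Stopped-flow rapid scanning at 24 °C: 1 µM oxidized yeast bc1 complex with 3 µM stigmatellin, with or without 2 µM test compound. Rapid-mixed with 30 µM 2,3-dimethoxy-5-methyl-6-decyl-1,4-benzoquinol. Cytochrome b reduction followed as absorbance time course at 562 and 578 nm; 12–19 data sets averaged.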

[2] = target: bovine bc1 complex (Bos taurus, UniProt P00157+P13272); assay: Ubiquinol-cytochrome c reductase activity of purified bc1 complex; type: biochemical; conditions: for Selectivity Coefficient (comparison in words): IC50 bovine enzyme divided by IC50 yeast enzyme, Fig. 5
How it was run: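 Bovine heart bc1 complex, 2.5 nM, in phosphate pH 7.0 buffer with sucrose, EDTA, azide, KCN, dodecylmaltoside and 40 µM cytochrome c at 23 °C. Enzyme preincubated 1 min with increasing test compound; started with decylbenzoquinol; cytochrome c reduction read at 550 vs 539 nm. Duplicates averaged. IC50 taken from titration curves; Selectivity Coefficient = bovine IC50 / yeast IC50.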

[3] = target: center P of the yeast cytochrome bc1 complex (Saccharomyces cerevisiae, UniProt P00163+P08067); assay: Pre-steady-state oxidant-induced reduction of cytochrome b through center P; type: biochemical; conditions: 2 µM inhibitor, bc1 complex pre-reduced with quinol, 3 µM antimycin
How it was run: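 Then 3 µM antimycin and 2 µM test compound added, 1 min further. Rapid-mixed with 3 µM cytochrome c; stopped-flow rapid-scanning spectroscopy at 24 °C. Absorbance change at 562 and 578 nm extracted; 12–19 data sets averaged.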

[4] = test system: avian malaria; conditions: cited from earlier work
[5] = cited from earlier work
[6] = test system: malaria; conditions: cited from earlier work

CC(CCCCCC(F)(F)F)CC1=C(O)C(=O)c2ccccc2C1=O (centres unmarked) [NQ1, 2-OH-3-(2-Me-trifluorooctyl)-naphthoquinone]
effect on cytochrome b reduction through center N [1]: no effect; also recorded: identical, superimposed kinetic traces in the presence and absence
Selectivity Coefficient (comparison in words) [2]: higher selectivity than atovaquone
inhibition of oxidant-induced reduction of cytochrome b through center P [3]: completely inhibited

CCCCCCC(C)CC1=C(O)C(=O)c2c(C)cccc2C1=O (centres unmarked) [NQ2, 2-OH-3-(2-Me-octyl)-8-Me-naphthoquinone]
Selectivity Coefficient (comparison in words) [2]: higher selectivity than atovaquone

Cc1cccc2c1C(=O)C(O)=C(CC(C)CCCCCC(F)(F)F)C2=O (centres unmarked) [NQ3, 2-OH-3-(2-Me-trifluorooctyl)-8-Me-naphthoquinone]
Selectivity Coefficient (comparison in words) [2]: higher selectivity than atovaquone

CCCCCCC(C)CC1=C(O)C(=O)c2ccccc2C1=O (centres unmarked) [S-10576]
Selectivity Coefficient (comparison in words) [2]: greatest selectivity
Selectivity Coefficient relative to that of atovaquone ([2]; Selectivity Coefficient = IC50 bovine enzyme divided by IC50 yeast enzyme): ~10 fold
efficacy against avian malaria [4]: effective
metabolism and excretion in vivo [5]: terminal two carbons of the side chain are modified by oxidation and the resulting more water soluble compound is rapidly excreted
efficacy in humans [6]: ineffective

O=C1C(O)=C([C@H]2CC[C@H](c3ccc(Cl)cc3)CC2)C(=O)c2ccccc21 [atovaquone, 2-[trans-4-(4’-chlorophenyl)cyclohexyl]-3-hydroxy-1,4-hydroxynaphthoquinone, reference compound]
inhibition of oxidant-induced reduction of cytochrome b through center P [3]: greatly inhibited
